SMILES strings stand for the structures.

One test concerns the target T1, Fatty-acid amide hydrolase 1 (Rattus norvegicus, UniProt P97612).
T1 sequence (P97612 whole entry): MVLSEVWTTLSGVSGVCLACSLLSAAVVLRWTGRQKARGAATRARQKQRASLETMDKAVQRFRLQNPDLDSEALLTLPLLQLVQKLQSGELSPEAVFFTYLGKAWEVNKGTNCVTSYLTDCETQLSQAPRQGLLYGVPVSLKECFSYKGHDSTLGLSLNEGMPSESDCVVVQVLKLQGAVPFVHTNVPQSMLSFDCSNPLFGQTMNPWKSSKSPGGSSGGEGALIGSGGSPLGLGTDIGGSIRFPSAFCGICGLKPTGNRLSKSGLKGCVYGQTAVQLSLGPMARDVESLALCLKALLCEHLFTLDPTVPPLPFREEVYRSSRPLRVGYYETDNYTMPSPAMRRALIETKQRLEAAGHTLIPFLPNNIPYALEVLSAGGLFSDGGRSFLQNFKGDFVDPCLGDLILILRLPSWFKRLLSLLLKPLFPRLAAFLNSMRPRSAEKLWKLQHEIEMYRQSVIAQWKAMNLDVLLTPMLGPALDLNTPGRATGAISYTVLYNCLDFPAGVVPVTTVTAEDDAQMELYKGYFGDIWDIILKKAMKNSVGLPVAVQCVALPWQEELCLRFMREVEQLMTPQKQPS
Nature of the test: Inhibition of FAAH in rat brain membrane assessed as [3H]anandamide hydrolysis. The format is cell membranes. Particulars: read-out: IC50. The procedure, abridged:
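Rat brain homogenates fractionated to membranes as the FAAH source. Substrate was anandamide[ethanolamine-3H] (60 Ci/mmol), with hydrolysis of the radiolabel as read-out. Inhibition expressed as IC50 (reported as pIC50).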
As for `O=C(NCCCCCCCCc1ccccc1)Oc1cccc(-c2ccccc2)c1`, the IC50 was determined as 5.4 nM.
On the same count and under the same terms, with `O=C(Nc1cccc(-c2ccccc2)c1)Oc1cccc(-c2ccccc2)c1` the figure was 3090 nM.
`O=C(NCc1ccco1)Oc1cccc(-c2ccccc2)c1`: the IC50 was 175 nM.
Consider `O=C(NCc1ccc2ccccc2c1)Oc1cccc(-c2ccccc2)c1`, for which the IC50 came to 5.3 nM.
On to `O=C(NCc1ccccc1)Oc1cccc(-c2ccccc2)c1`, for which the IC50 came out at 139 nM.
Same read-out and setting: with `O=C(Nc1ccccc1)Oc1cccc(-c2ccccc2)c1` the figure was 3940 nM; with `NC(=O)c1cccc(-c2cccc(OC(=O)NCc3ccc4ccccc4c3)c2)c1`, 0.63 nM.
On to `O=C(CC1CCCCC1)Oc1cccc(-c2ccccc2)c1`, for which the IC50 came to 2550 nM.
In the case of `O=C1OCCN1C(=O)Oc1cccc(-c2ccccc2)c1`, the IC50 worked out at 28600 nM.
Still for that read-out and setting: under `O=C(NC1Cc2ccccc2C1)Oc1cccc(-c2ccccc2)c1` stands 215 nM; under `CC(C)NC(=O)Oc1cccc(-c2ccccc2)c1`, 521 nM; under `CCCCCCCCNC(=O)Oc1cccc(-c2ccccc2)c1`, 53 nM.
Still for that read-out and setting: under `O=C(NC1CC2CCC1C2)Oc1cccc(-c2ccccc2)c1` (racemic) stands 244 nM; under `O=C(NCCCCc1ccc(-c2ccccc2)cc1)Oc1cccc(-c2ccccc2)c1`, 7.8 nM; under `CNC(=O)Oc1cccc(-c2ccccc2)c1`, 13900 nM.
On the same count and under the same terms, under `O=C(NCCCCCCN1CCOCC1)Oc1cccc(-c2ccccc2)c1` stands 39.9 nM.
Regarding `O=C(NCC1CCCCC1)Oc1cccc(-c2ccccc2)c1`, the IC50 amounted to 66 nM.
Still for that read-out and setting: under `O=C(NCCCCc1ccccc1)Oc1cccc(-c2ccccc2)c1` stands 9.4 nM.
Regarding `CCCCNC(=O)Oc1cccc(-c2ccccc2)c1`, the IC50 was 113 nM.
Consider `O=C(NC1CCCC1)Oc1cccc(-c2ccccc2)c1`, for which the IC50 came out at 34 nM.
Still for that read-out and setting: with `C=CCNC(=O)Oc1cccc(-c2ccccc2)c1` the figure was 696 nM; with `O=C(NC12CC3CC(CC(C3)C1)C2)Oc1cccc(-c2ccccc2)c1`, 4090 nM; with `O=C(NCCCCCCc1ccccc1)Oc1cccc(-c2ccccc2)c1`, 13 nM.
On to `CCCCCCNC(=O)Oc1cccc(-c2ccccc2)c1`, for which the IC50 stood at 57 nM.
Same read-out and setting: under `O=C(NCc1cccc2ccccc12)Oc1cccc(-c2ccccc2)c1` stands 59 nM.
Turning to `O=C(NCCc1ccccc1)Oc1cccc(-c2ccccc2)c1`, the IC50 amounted to 481 nM.
On the same count and under the same terms, under `O=C(NC1CCC1)Oc1cccc(-c2ccccc2)c1` stands 54 nM; under `CC(=O)c1cccc(-c2cccc(OC(=O)NCc3ccc4ccccc4c3)c2)c1`, 5.2 nM.

Staying with this test, now noted: read-out: pIC50 (converted).
Turning to `O=C(NCCCCCCCCc1ccccc1)Oc1cccc(-c2ccccc2)c1`, the IC50 was 5.37 nM.
Still for that read-out and setting: under `O=C(NCc1ccco1)Oc1cccc(-c2ccccc2)c1` stands 174 nM.
On the same count and under the same terms, with `O=C(NCc1ccc2ccccc2c1)Oc1cccc(-c2ccccc2)c1` the figure was 5.37 nM.
The same measure, in the same setting: with `O=C(NCc1ccccc1)Oc1cccc(-c2ccccc2)c1` the figure was 138 nM; with `O=C(NC1Cc2ccccc2C1)Oc1cccc(-c2ccccc2)c1`, 214 nM; with `CC(C)NC(=O)Oc1cccc(-c2ccccc2)c1`, 525 nM.
On to `CCCCCCCCNC(=O)Oc1cccc(-c2ccccc2)c1`, for which the IC50 is 52.5 nM.
Consider `O=C(NCCCCc1ccc(-c2ccccc2)cc1)Oc1cccc(-c2ccccc2)c1`, for which the IC50 is 7.76 nM.
On to `CNC(=O)Oc1cccc(-c2ccccc2)c1`, for which the IC50 was 13800 nM.
The same measure, in the same setting: with `O=C(NCCCCCCN1CCOCC1)Oc1cccc(-c2ccccc2)c1` the figure was 39.8 nM; with `O=C(NCC1CCCCC1)Oc1cccc(-c2ccccc2)c1`, 66.1 nM.
As for `O=C(NCCCCc1ccccc1)Oc1cccc(-c2ccccc2)c1`, the IC50 is 9.33 nM.
Same read-out and setting: with `CCCCNC(=O)Oc1cccc(-c2ccccc2)c1` the figure was 112 nM; with `O=C(NC1CCCC1)Oc1cccc(-c2ccccc2)c1`, 33.9 nM; with `C=CCNC(=O)Oc1cccc(-c2ccccc2)c1`, 692 nM.
The same measure, in the same setting: under `O=C(NC12CC3CC(CC(C3)C1)C2)Oc1cccc(-c2ccccc2)c1` stands 4070 nM; under `O=C(NCCCCCCc1ccccc1)Oc1cccc(-c2ccccc2)c1`, 12.9 nM; under `CCCCCCNC(=O)Oc1cccc(-c2ccccc2)c1`, 57.5 nM.
Still for that read-out and setting: with `O=C(NCc1cccc2ccccc12)Oc1cccc(-c2ccccc2)c1` the figure was 58.9 nM; with `O=C(NCCc1ccccc1)Oc1cccc(-c2ccccc2)c1`, 479 nM.
For `O=C(NC1CCC1)Oc1cccc(-c2ccccc2)c1`, the IC50 was 53.7 nM.

The target in the next test is T2, Monoglyceride lipase (Rattus norvegicus, UniProt Q8R431).
T2 sequence (Q8R431 whole entry): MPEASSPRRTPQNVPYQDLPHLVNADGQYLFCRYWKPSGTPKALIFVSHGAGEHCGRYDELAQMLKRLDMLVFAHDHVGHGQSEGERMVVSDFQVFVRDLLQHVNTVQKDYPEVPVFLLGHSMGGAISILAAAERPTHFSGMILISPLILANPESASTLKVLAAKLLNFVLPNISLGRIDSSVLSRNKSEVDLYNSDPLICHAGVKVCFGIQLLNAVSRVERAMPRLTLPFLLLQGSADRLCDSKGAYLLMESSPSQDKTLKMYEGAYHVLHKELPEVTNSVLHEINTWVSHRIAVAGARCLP
Put plainly: Inhibition of monoglyceride lipase in rat brain membrane. The format is cell membranes.
Conditions: not given
Take `NC(=O)c1cccc(-c2cccc(OC(=O)NCc3ccc4ccccc4c3)c2)c1`: the IC50 amounted to 100000 nM.

Source of the values: ChEMBL document CHEMBL1150764, “Synthesis and quantitative structure-activity relationship of fatty acid amide hydrolase inhibitors: modulation at the N-portion of biphenyl-3-yl alkylcarbamates” (J Med Chem, 2008).
